Experimental data published in ChEMBL document CHEMBL1145465, “PhoU is a persistence switch involved in persister formation and tolerance to multiple antibiotics and stresses in Escherichia coli” (2007).

Columns and labels:
[1] = test system: Escherichia coli; experiment: Antibacterial activity against Escherichia coli K12 containing deletion deltaphoU mutant assessed as cell count in stationary phase at 3 ug/ml after 3 days; assay type: functional
In short: (§1)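 Log-phase or stationary-phase cultures of the ΔphoU deletion mutant (Datsenko–Wanner construction) were exposed to norfloxacin 3 μg/ml in MOPS minimal medium, pH 5.0, at 37°C without shaking, for up to 10 days. Sampled aliquots were washed in saline and plated on LB agar for CFU/ml.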

[2] = test system: Escherichia coli; experiment: Antibacterial activity against Escherichia coli K12 containing PhoU mutant assessed as cell count in stationary phase at 3 ug/ml after 1 day; assay type: functional
In short: (§2)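 Log-phase or stationary-phase cultures were exposed to ampicillin (100 μg/ml) or norfloxacin (3 μg/ml) in MOPS minimal medium, pH 5.0, at 37°C without shaking, for 5 h to 10 days. Aliquots were saline-washed and plated on LB for CFU/ml.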

[3] = test system: Escherichia coli; experiment: Antibacterial activity against Escherichia coli K12 containing deletion deltaphoU mutant assessed as cell count in log phase at 3 ug/ml after 5 days; assay type: functional; in short: as §1
[4] = test system: Escherichia coli; experiment: Antibacterial activity against Escherichia coli K12 PhoU wild type W3110 assessed as cell count in log phase at 3 ug/ml after 1 day; assay type: functional; in short: as §2
[5] = test system: Escherichia coli; experiment: Antibacterial activity against Escherichia coli K12 PhoU wild type W3110 at 4 ug/ml after 48 hrs by disc diffusion method; assay type: functional
In short: (§3)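 Kirby-Bauer disc assay. Log-phase LB culture (10⁸ bacteria) was spread for confluent growth on LB agar. 7 mm nitrocellulose discs soaked in antibiotic at the listed concentrations were laid on the agar. Inhibition zone diameter (mm) was measured after 48 h at 37°C.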

[6] = test system: Escherichia coli; experiment: Antibacterial activity against Escherichia coli K12 PhoU wild type W3110 assessed as cell count in stationary phase at 3 ug/ml after 1 week; assay type: functional; in short: as §2
[7] = test system: Escherichia coli; experiment: Antibacterial activity against Escherichia coli K12 mutant JHU313 at 4 ug/ml after 48 hrs by disc diffusion method; assay type: functional
In short: (§4)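 Kirby-Bauer disc assay: log-phase LB culture was spread on LB agar for confluent growth. 7-mm nitrocellulose discs were soaked in antibiotic at the listed concentration and placed on the agar. After 48 h at 37°C, the diameter of the inhibition zone was measured in mm.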

[8] = test system: Escherichia coli; experiment: Antibacterial activity against Escherichia coli K12 PhoU wild type W3110 assessed as cell count in stationary phase at 3 ug/ml after 5 hrs; assay type: functional; in short: as §2
[9] = test system: Escherichia coli; experiment: Antibacterial activity against Escherichia coli K12 containing deletion deltaphoU mutant assessed as cell count in log phase at 3 ug/ml after 1 day; assay type: functional; in short: as §1
[10] = test system: Escherichia coli; experiment: Antibacterial activity against Escherichia coli K12 containing PhoU mutant assessed as cell count in log phase at 3 ug/ml after 1 day; assay type: functional; in short: as §2
[11] = test system: Escherichia coli; experiment: Antibacterial activity against Escherichia coli K12 containing deletion deltaphoU mutant assessed as cell count in log phase at 3 ug/ml after 1 week; assay type: functional; in short: as §1
[12] = test system: Escherichia coli; experiment: Antibacterial activity against Escherichia coli K12 PhoU wild type W3110 at 2 ug/ml after 48 hrs by disc diffusion method; assay type: functional; in short: as §3
[13] = test system: Escherichia coli; experiment: Antibacterial activity against Escherichia coli K12 containing PhoU mutant assessed as cell count in log phase at 3 ug/ml after 3 days; assay type: functional; in short: as §2
[14] = test system: Escherichia coli; experiment: Antibacterial activity against Escherichia coli K12 PhoU wild type W3110 assessed as cell count in log phase at 3 ug/ml after 5 days; assay type: functional; in short: as §2
[15] = test system: Escherichia coli; experiment: Antibacterial activity against Escherichia coli K12 containing deletion deltaphoU mutant assessed as cell count in log phase at 3 ug/ml after 3 days; assay type: functional; in short: as §1
[16] = test system: Escherichia coli; experiment: Antibacterial activity against Escherichia coli K12 mutant JHU313 containing plasmid vector at 2 ug/ml after 48 hrs by disc diffusion method; assay type: functional; in short: as §4
[17] = test system: Escherichia coli; experiment: Antibacterial activity against Escherichia coli K12 mutant JHU313 containing plasmid PhoU at 4 ug/ml after 48 hrs by disc diffusion method; assay type: functional; in short: as §4
[18] = test system: Escherichia coli; experiment: Antibacterial activity against Escherichia coli K12 containing deletion deltaphoU mutant assessed as cell count in log phase at 3 ug/ml after 10 days; assay type: functional; in short: as §1
[19] = test system: Escherichia coli; experiment: Antibacterial activity against Escherichia coli K12 mutant JHU313 containing plasmid PhoU at 0.1 ug/ml after 48 hrs by disc diffusion method; assay type: functional; in short: as §4
[20] = test system: Escherichia coli; experiment: Antibacterial activity against Escherichia coli K12 PhoU wild type W3110 assessed as cell count in stationary phase at 3 ug/ml after 5 days; assay type: functional; in short: as §2
[21] = test system: Escherichia coli; experiment: Antibacterial activity against Escherichia coli K12 mutant JHU313 containing plasmid PhoU at 25 ug/ml after 48 hrs by disc diffusion method; assay type: functional; in short: as §4
[22] = test system: Escherichia coli; experiment: Antibacterial activity against Escherichia coli K12 containing deletion deltaphoU mutant assessed as cell count in stationary phase at 100 ug/ml after 1 day; assay type: functional
In short: (§5)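 Wild-type W3110-derived deletion mutants were made by the Datsenko–Wanner method. Log-phase or stationary-phase cultures were exposed to ampicillin 100 μg/ml in MOPS minimal medium at pH 5.0, at 37°C without shaking. Aliquots were taken at set times, washed in saline and plated on LB for viable CFU/ml.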

[23] = test system: Escherichia coli; experiment: Antibacterial activity against Escherichia coli K12 containing deletion deltaphoB mutant assessed as cell count in stationary phase at 100 ug/ml after 5 hrs; assay type: functional
In short: (§6)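 Deletion mutants were made by the Datsenko–Wanner method. Log-phase or stationary-phase cultures were exposed to ampicillin at 100 μg/ml. CFU/ml was determined at the start and after 5, 24 and 72 h of exposure.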

[24] = test system: Escherichia coli; experiment: Antibacterial activity against Escherichia coli K12 PhoU wild type W3110 at 100 ug/ml after 48 hrs by disc diffusion method; assay type: functional; in short: as §3
[25] = test system: Escherichia coli; experiment: Antibacterial activity against Escherichia coli K12 PhoU wild type W3110 assessed as cell count at 100 ug/ml; assay type: functional
[26] = test system: Escherichia coli; experiment: Antibacterial activity against Escherichia coli K12 containing deletion deltahipA mutant assessed as cell count in stationary phase at 100 ug/ml after 24 hrs; assay type: functional; in short: as §6
[27] = test system: Escherichia coli; experiment: Antibacterial activity against Escherichia coli K12 containing deletion deltahipA mutant assessed as cell count in stationary phase at 100 ug/ml after 5 hrs; assay type: functional; in short: as §6
[28] = test system: Escherichia coli; experiment: Antibacterial activity against Escherichia coli K12 containing deletion deltaphoR mutant assessed as cell count in stationary phase at 100 ug/ml after 24 hrs; assay type: functional; in short: as §5
[29] = test system: Escherichia coli; experiment: Antibacterial activity against Escherichia coli K12 containing deletion deltaphoU mutant assessed as cell count in log phase at 100 ug/ml after 5 hrs; assay type: functional; in short: as §5
[30] = test system: Escherichia coli; experiment: Antibacterial activity against Escherichia coli K12 mutant JHU313 containing plasmid PhoU at 100 ug/ml after 48 hrs by disc diffusion method; assay type: functional; in short: as §4
[31] = test system: Escherichia coli; experiment: Antibacterial activity against Escherichia coli K12 mutant JHU313 containing plasmid PhoU at 6 ug/ml after 48 hrs by disc diffusion method; assay type: functional; in short: as §4
[32] = test system: Escherichia coli; experiment: Antibacterial activity against Escherichia coli K12 containing deletion deltaphoBR mutant assessed as cell count in stationary phase at 100 ug/ml after 72 hrs; assay type: functional; in short: as §6
[33] = test system: Escherichia coli; experiment: Antibacterial activity against Escherichia coli K12 mutant JHU313 assessed as cell count at 100 ug/ml

For `CCn1cc(C(=O)O)c(=O)c2cc(F)c(N3CCNCC3)cc21` [NORFLOXACIN], the CFU [1] was 3 10^5/ml, the CFU [2] was 4.5 10^7/ml and the CFU [3] was 0 mL⁻¹. For the same molecule, the CFU [4] was 4 10^6/ml, the inhibition zone (IZ) [5] was 32 mm and the CFU [6] was 1.5 10^4/ml. The inhibition zone (IZ) [7] was 37 mm, the CFU [8] was 5 10^9/ml and the CFU [9] was 1 10^6/ml. The CFU [10] was 4 10^5/ml, the CFU [11] was 0 mL⁻¹ and the inhibition zone (IZ) [12] was 30 mm. For the same molecule, the CFU [13] was 0 mL⁻¹, the CFU [14] was 7 10^2/ml and the CFU [15] was 0 mL⁻¹. It also gave an inhibition zone (IZ) [16] of 40 mm, an inhibition zone (IZ) [17] of 36 mm and a CFU [18] of 0 mL⁻¹. For the same molecule, the inhibition zone (IZ) [19] was 27 mm and the CFU [20] was 4 10^6/ml.

For `CC1(C)S[C@@H]2[C@H](NC(=O)[C@H](N)c3ccccc3)C(=O)N2[C@H]1C(=O)O` [AMPICILLIN], the inhibition zone (IZ) [21] was 36 mm, the CFU [22] was 7 10^6/ml and the CFU [23] was 4 10^9/ml. The inhibition zone (IZ) [24] was 35 mm, the CFU [25] was 5 10^7/ml and the CFU [26] was 1.8 10^9/ml. The CFU [27] was 6 10^9/ml, the CFU [28] was 1.5 10^9/ml and the CFU [29] was 1 10^2/ml. For the same molecule, the inhibition zone (IZ) [30] was 40 mm, the inhibition zone (IZ) [31] was 32 mm and the CFU [32] was 2 10^8/ml. The CFU [33] was 1.4 10^7/ml.
